Measurements from ChEMBL document CHEMBL1795311, “Synthesis, antiproliferative activity, and mechanism of action of a series of 2-{[(2E)-3-phenylprop-2-enoyl]amino}benzamides” (Eur J Med Chem, 2011).

Legend:
K562 [1] = test: Antiproliferative activity against human K562 cells at 10 uM after 48 hrs by trypan blue assay; format: functional; conditions: K562, 48 h, read-out: GI
K562 [2] = test: Growth inhibition of human K562 cells after 48 hrs by trypan blue assay; format: functional, cell-based; conditions: K562, 48 h
CCRF-CEM = test: Growth inhibition of human CCRF-CEM cells after 48 hrs by SRB assay; format: functional
Procedure, shortened: (§1)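 NCI DTP panel cells grown in RPMI 1640 with 5% FBS and 2 mM L-glutamine, preincubated 24 h, then given five concentrations (10-fold or ½-log dilutions from DMSO stock) for 48 h at 37 °C. Cells fixed with TCA, stained with SRB, absorbance read at 515 nm, with time-zero plates as reference.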

HL-60 = test: Growth inhibition of human HL60 cells after 48 hrs by SRB assay; format: functional; conditions: HL-60, 48 h; procedure, shortened: as §1
K562 [3] = test: Growth inhibition of human K562 cells after 48 hrs by SRB assay; format: functional; conditions: K562, 48 h; procedure, shortened: as §1
MOLT-4 = test: Growth inhibition of human MOLT4 cells after 48 hrs by SRB assay; format: functional; conditions: MOLT-4, 48 h; procedure, shortened: as §1
RPMI-8226 = test: Growth inhibition of human RPMI8226 cells after 48 hrs by SRB assay; format: functional; conditions: RPMI-8226, 48 h; procedure, shortened: as §1
A549 = test: Growth inhibition of human A549 cells after 48 hrs by SRB assay; format: functional; conditions: A549, 48 h; procedure, shortened: as §1
EKVX = test: Growth inhibition of human EKVX cells after 48 hrs by SRB assay; format: functional; procedure, shortened: as §1
HOP-62 = test: Growth inhibition of human HOP62 cells after 48 hrs by SRB assay; format: functional; conditions: HOP-62, 48 h; procedure, shortened: as §1
HOP-92 = test: Growth inhibition of human HOP92 cells after 48 hrs by SRB assay; format: functional; conditions: HOP-92, 48 h; procedure, shortened: as §1
NCI-H226 = test: Growth inhibition of human NCI-H226 cells after 48 hrs by SRB assay; format: functional; conditions: NCI-H226, 48 h; procedure, shortened: as §1
NCI-H23 = test: Growth inhibition of human NCI-H23 cells after 48 hrs by SRB assay; format: functional; conditions: NCI-H23, 48 h; procedure, shortened: as §1
NCI-H460 = test: Growth inhibition of human NCI-H460 cells after 48 hrs by SRB assay; format: functional; conditions: NCI-H460, 48 h; procedure, shortened: as §1
COLO 205 = test: Growth inhibition of human COLO205 cells after 48 hrs by SRB assay; format: functional; conditions: COLO 205, 48 h; procedure, shortened: as §1
HCT-116 = test: Growth inhibition of human HCT116 cells after 48 hrs by SRB assay; format: functional; conditions: HCT-116, 48 h; procedure, shortened: as §1
HCT-15 = test: Growth inhibition of human HCT15 cells after 48 hrs by SRB assay; format: functional; conditions: HCT-15, 48 h; procedure, shortened: as §1
HT-29 = test: Growth inhibition of human HT-29 cells after 48 hrs by SRB assay; format: functional; conditions: HT-29, 48 h; procedure, shortened: as §1
KM12 = test: Growth inhibition of human KM12 cells after 48 hrs by SRB assay; format: functional; conditions: KM12, 48 h; procedure, shortened: as §1
SW-620 = test: Growth inhibition of human SW620 cells after 48 hrs by SRB assay; format: functional; conditions: SW-620, 48 h
Procedure, shortened: (§2)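 Run by the NCI Developmental Therapeutics Program: cells in RPMI 1640 with 5% FBS and 2 mM L-glutamine, plated at 5000–40,000 cells/well and grown 24 h before dosing. Drug (DMSO stock) given at five concentrations for 48 h at 37 °C, 5% CO2. Adherent cells fixed with cold TCA, stained with 0.4% SRB and read at 515 nm. GI50, TGI and LC50 taken from the time-zero, control and treated absorbances.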

SF-268 = test: Growth inhibition of human SF268 cells after 48 hrs by SRB assay; format: functional; conditions: SF-268, 48 h; procedure, shortened: as §1
SF-295 = test: Growth inhibition of human SF295 cells after 48 hrs by SRB assay; format: functional; conditions: SF-295, 48 h; procedure, shortened: as §1
SF-539 = test: Growth inhibition of human SF539 cells after 48 hrs by SRB assay; format: functional; conditions: SF-539, 48 h; procedure, shortened: as §1
SNB-19 = test: Growth inhibition of human SNB19 cells after 48 hrs by SRB assay; format: functional; conditions: SNB-19, 48 h; procedure, shortened: as §2
SNB-75 = test: Growth inhibition of human SNB75 cells after 48 hrs by SRB assay; format: functional; conditions: SNB-75, 48 h; procedure, shortened: as §2
U-251 = test: Growth inhibition of human U251 cells after 48 hrs by SRB assay; format: functional; conditions: U-251, 48 h; procedure, shortened: as §2
LOX IMVI = test: Growth inhibition of human LOXIMVI cells after 48 hrs by SRB assay; format: functional; procedure, shortened: as §1
Malme-3M = test: Growth inhibition of human MALME-3M cells after 48 hrs by SRB assay; format: functional; procedure, shortened: as §1
M14 = test: Growth inhibition of human M14 cells after 48 hrs by SRB assay; format: functional; conditions: M14, 48 h; procedure, shortened: as §1
MDA-MB-435 = test: Growth inhibition of human MDA-MB-435 cells after 48 hrs by SRB assay; format: functional; conditions: MDA-MB-435, 48 h; procedure, shortened: as §1
SK-MEL-28 = test: Growth inhibition of human SK-MEL-28 cells after 48 hrs by SRB assay; format: functional; conditions: SK-MEL-28, 48 h; procedure, shortened: as §2
SK-MEL-5 = test: Growth inhibition of human SK-MEL-5 cells after 48 hrs by SRB assay; format: functional; conditions: SK-MEL-5, 48 h; procedure, shortened: as §2
UACC-62 = test: Growth inhibition of human UACC62 cells after 48 hrs by SRB assay; format: functional; conditions: UACC-62, 48 h; procedure, shortened: as §2
OVCAR-3 = test: Growth inhibition of human OVCAR3 cells after 48 hrs by SRB assay; format: functional; conditions: OVCAR-3, 48 h; procedure, shortened: as §1
OVCAR-5 = test: Growth inhibition of human OVCAR5 cells after 48 hrs by SRB assay; format: functional; conditions: OVCAR-5, 48 h; procedure, shortened: as §1
NCI/ADR-RES = test: Growth inhibition of human NCI/ADR-RES cells after 48 hrs by SRB assay; format: functional; procedure, shortened: as §1
SK-OV-3 = test: Growth inhibition of human SKOV3 cells after 48 hrs by SRB assay; format: functional; conditions: SK-OV-3, 48 h; procedure, shortened: as §2
786-0 = test: Growth inhibition of human 786-0 cells after 48 hrs by SRB assay; format: functional; conditions: 786-0, 48 h; procedure, shortened: as §1
A498 = test: Growth inhibition of human A498 cells after 48 hrs by SRB assay; format: functional; conditions: A498, 48 h; procedure, shortened: as §1
ACHN = test: Growth inhibition of human ACHN cells after 48 hrs by SRB assay; format: functional; procedure, shortened: as §1
CAKI-1 = test: Growth inhibition of human Caki1 cells after 48 hrs by SRB assay; format: functional; conditions: CAKI-1, 48 h; procedure, shortened: as §1
RXF 393 = test: Growth inhibition of human RXF393 cells after 48 hrs by SRB assay; format: functional; conditions: RXF 393, 48 h; procedure, shortened: as §1
SN12C = test: Growth inhibition of human SN12C cells after 48 hrs by SRB assay; format: functional; procedure, shortened: as §2
TK-10 = test: Growth inhibition of human TK10 cells after 48 hrs by SRB assay; format: functional; conditions: TK-10, 48 h; procedure, shortened: as §2
UO-31 = test: Growth inhibition of human UO31 cells after 48 hrs by SRB assay; format: functional; conditions: UO-31, 48 h; procedure, shortened: as §2
PC-3 = test: Growth inhibition of human PC3 cells after 48 hrs by SRB assay; format: functional; conditions: PC-3, 48 h; procedure, shortened: as §1
DU-145 = test: Growth inhibition of human DU145 cells after 48 hrs by SRB assay; format: functional; conditions: DU-145, 48 h; procedure, shortened: as §1
MCF7 = test: Growth inhibition of human MCF7 cells after 48 hrs by SRB assay; format: functional; conditions: MCF7, 48 h; procedure, shortened: as §1
MDA-MB-231 = test: Growth inhibition of human MDA-MB-231 cells after 48 hrs by SRB assay; format: functional; conditions: MDA-MB-231, 48 h; procedure, shortened: as §1
[4] = Growth inhibition of human Hs 578T cells after 48 hrs by SRB assay; format: functional; procedure, shortened: as §1
BT-549 = test: Growth inhibition of human BT549 cells after 48 hrs by SRB assay; format: functional; conditions: BT-549, 48 h; procedure, shortened: as §1
T47D = test: Growth inhibition of human T47D cells after 48 hrs by SRB assay; format: functional; procedure, shortened: as §2
MDA-MB-468 = test: Growth inhibition of human MDA-MB-468 cells after 48 hrs by SRB assay; format: functional; conditions: MDA-MB-468, 48 h; procedure, shortened: as §1

NC(=O)c1cc(Br)ccc1NC(=O)/C=C/c1ccccc1
inhibition of growth at 10 µM (K562 [1]): 62.4% | IC50 (K562 [2]): 5000 nM | GI50 (CCRF-CEM): 429 nM | GI50 (HL-60): 346 nM | GI50 (K562 [3]): 415 nM | GI50 (MOLT-4): 1860 nM | GI50 (RPMI-8226): 1030 nM | GI50 (A549): 1020 nM | GI50 (EKVX): 2410 nM | GI50 (HOP-62): 1510 nM | GI50 (HOP-92): 1960 nM | GI50 (NCI-H226): 2610 nM | GI50 (NCI-H23): 1090 nM | GI50 (NCI-H460): 662 nM | GI50 (COLO 205): 917 nM | GI50 (HCT-116): 663 nM | GI50 (HCT-15): 1040 nM | GI50 (HT-29): 527 nM | GI50 (KM12): 739 nM | GI50 (SW-620): 705 nM | GI50 (SF-268): 1830 nM | GI50 (SF-295): 625 nM | GI50 (SF-539): 819 nM | GI50 (SNB-19): 2000 nM | GI50 (SNB-75): 2070 nM | GI50 (U-251): 887 nM | GI50 (LOX IMVI): 3270 nM | GI50 (Malme-3M): 1210 nM | GI50 (M14): 482 nM | GI50 (MDA-MB-435): 231 nM | GI50 (SK-MEL-28): 839 nM | GI50 (SK-MEL-5): 435 nM | GI50 (UACC-62): 782 nM | GI50 (OVCAR-3): 349 nM | GI50 (OVCAR-5): 2920 nM | GI50 (NCI/ADR-RES): 400 nM | GI50 (SK-OV-3): 1410 nM | GI50 (786-0): 1760 nM | GI50 (A498): 1700 nM | GI50 (ACHN): 3360 nM | GI50 (CAKI-1): 1340 nM | GI50 (RXF 393): 444 nM | GI50 (SN12C): 2960 nM | GI50 (TK-10): 2670 nM | GI50 (UO-31): 1850 nM | GI50 (PC-3): 684 nM | GI50 (DU-145): 935 nM | GI50 (MCF7): 569 nM | GI50 (MDA-MB-231): 2190 nM | GI50 [4]: 624 nM | GI50 (BT-549): 1410 nM | GI50 (T47D): 1570 nM | GI50 (MDA-MB-468): 279 nM
